Results gathered from unrelated publications.
Target: Phosphatidylinositol 4-kinase beta (PI4KB, Homo sapiens, UniProt Q9UBF8)

| Compound | observed | method | concentration | remaining binding |
| --- | --- | --- | --- | --- |
| C[C@@H](c1ccc(-n2cnc3c(N)ncnc32)cc1)N1CCc2nn(C)c(Cc3ccccc3)c2C1=O | binding | competition with immobilised ligand | 0.1 µM | 42% |
| O=C(NCC1CCOCC1)c1n[nH]cc1NC(=O)c1c(F)cccc1F | binding | competition with immobilised ligand | 1 µM | 92% |
| Nc1c(C(=O)NCc2ccc(C(=O)NCCCC3CCCCC3)cc2)cnn1-c1ccccc1 | cell-free assay | competition with immobilised ligand | 0.1 µM | 100% |
| CCN1CCN(Cc2ccc(C(=O)Nc3ccc(C)c(Oc4ccc5c(c4)CC(=O)N5)c3)cc2C(F)(F)F)CC1 | binding | competition with immobilised ligand | 1 µM | 100% |
| O=C(c1ccc(Nc2ncc(Cl)c(-c3cc4ccccc4s3)n2)cc1)N1CCC(N2CCCC2)CC1 | binding | competition with immobilised ligand | 1 µM | 76% |
| FC(F)(F)c1ccc2c(c1)nc(-c1cccnc1)n2C1CC1 | cell-free assay | competition with immobilised ligand | 1 µM | 94% |
| COc1ccnn2ncc(-c3ccnc(N(C)C)n3)c12 | binding |  | 1 µM | 65% |
| CNC(=O)Nc1ccc2c(c1)[C@@]1(CC2)OC(=O)N(CC(=O)N(Cc2ccc(F)cc2)[C@@H](C)C(F)(F)F)C1=O | cell-free assay | competition with immobilised ligand | 1 µM | 71% |
| COc1cnc(Nc2cccc(S(N)(=O)=O)c2)nc1N1CCN(c2ccccc2)C(=O)C1 | binding | competition with immobilised ligand | 1 µM | 13% |
| COc1ncc2cc3ccccc3nc2c1C#N | cell-free assay | competition with immobilised ligand | 5 µM | 25% |
| CN(C)c1ncc(F)c(-c2cnn3ncccc23)n1 | binding |  | 1 µM | 100% |
| COCCOc1nc(-c2ccc(Cl)nc2)nc2c1CN(C(=O)c1ncn3ccccc13)CC2 | cell-free assay | competition with immobilised ligand | 0.1 µM | 100% |
| F[C@@H]1CCN(c2nccc(-c3cnn4ncccc34)n2)C1 | binding |  | 1 µM | 89% |
| CNCc1ccccc1-c1csc([C@@H](C)Nc2nc(C)nc3cc(OC)c(OC)cc23)c1 | cell-free assay | competition with immobilised ligand | 1 µM | 82% |
| CN(C)c1nccc(-c2cnn3ncccc23)n1 | binding |  | 1 µM | 58% |
| CCOC(=O)c1cc2cc(-c3cc(C(=O)NCc4ccc(C(=O)O)cc4)nn3C)ccc2[nH]1 | cell-free assay | competition with immobilised ligand | 0.1 µM | 79% |
| CN(c1nccc(-c2cnn3ncccc23)n1)C1CC1 | binding |  | 1 µM | 100% |
| O=C(c1ccc(Nc2nccc(-c3cc4ccccc4s3)n2)cc1)N1CCC(N2CCCC2)CC1 | binding | competition with immobilised ligand | 1 µM | 58% |
| N[C@H]1CCN(c2nccc(-c3cnn4ncccc34)n2)C1 | binding |  | 1 µM | 100% |
| O=C(NCCCN1CCOCC1)c1ccc(Nc2nccc(-c3cc4ccccc4s3)n2)cc1 | binding | competition with immobilised ligand | 1 µM | 45% |
| C[C@H]1CCN(c2nccc(-c3cnn4ncccc34)n2)C1 | binding |  | 1 µM | 19% |
| CSc1cccnc1N1CCN(Cc2nc3ccccc3[nH]2)CC1 | cell-free assay | competition with immobilised ligand | 1 µM | 73% |
